# Reference: ChEMBL document CHEMBL1157828, “Design, synthesis and pharmacological evaluation of novel naphthalenic derivatives as selective MT(1) melatoninergic ligands” (Bioorg Med Chem, 2010)
# Columns and labels:
# [1] = target: T1, Melatonin receptor type 1A (Homo sapiens, UniProt P48039); experiment: Displacement of 2-[125I]iodomelatonin from human MT1 receptor expressed in CHO cells; format: cell-based
# Outline: (§1)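 Membranes from CHO cells stably expressing human MT1 or MT2, grown in DMEM with 10% fetal calf serum, homogenized in Tris/EDTA and pelleted at 95,000g. Incubated with 20 pM 2-[125I]-iodomelatonin and test drug in 50 mM Tris/HCl pH 7.4, 5 mM MgCl2, 120 min at 37 °C. Stopped by filtration onto PEI-soaked GF/B filters. Ki = IC50/(1+[L]/KD) from seven-concentration curves.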
# [2] = target: T2, Melatonin receptor type 1B (Homo sapiens, UniProt P49286); experiment: Agonist activity at human MT2 receptor expressed in CHO cells by [35S]GTPgamma binding assay; format: functional, cell-based
# T2 sequence (P49286 whole entry): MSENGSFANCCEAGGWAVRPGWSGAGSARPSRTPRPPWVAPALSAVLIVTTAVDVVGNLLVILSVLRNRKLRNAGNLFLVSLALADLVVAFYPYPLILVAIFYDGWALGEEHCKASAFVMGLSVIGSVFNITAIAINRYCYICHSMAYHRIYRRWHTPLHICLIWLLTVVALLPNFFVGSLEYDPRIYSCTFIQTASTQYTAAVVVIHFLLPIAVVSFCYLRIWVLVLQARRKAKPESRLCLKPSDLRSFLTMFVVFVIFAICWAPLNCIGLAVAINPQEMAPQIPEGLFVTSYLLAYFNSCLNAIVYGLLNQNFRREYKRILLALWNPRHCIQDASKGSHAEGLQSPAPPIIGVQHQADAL
# [3] = target: T2, Melatonin receptor type 1B; experiment: Displacement of 2-[125I]iodomelatonin from human MT2 receptor expressed in CHO cells; format: cell-based; outline: as §1
# Homo sapiens = species on record: Homo sapiens; experiment: Selectivity ratio of Ki for human MT2 receptor to Ki for human MT1 receptor
# [4] = target: T1, Melatonin receptor type 1A; experiment: Agonist activity at human MT1 receptor expressed in CHO cells by [35S]GTPgamma binding assay; format: functional, cell-based
# T1 sequence (P48039 whole entry): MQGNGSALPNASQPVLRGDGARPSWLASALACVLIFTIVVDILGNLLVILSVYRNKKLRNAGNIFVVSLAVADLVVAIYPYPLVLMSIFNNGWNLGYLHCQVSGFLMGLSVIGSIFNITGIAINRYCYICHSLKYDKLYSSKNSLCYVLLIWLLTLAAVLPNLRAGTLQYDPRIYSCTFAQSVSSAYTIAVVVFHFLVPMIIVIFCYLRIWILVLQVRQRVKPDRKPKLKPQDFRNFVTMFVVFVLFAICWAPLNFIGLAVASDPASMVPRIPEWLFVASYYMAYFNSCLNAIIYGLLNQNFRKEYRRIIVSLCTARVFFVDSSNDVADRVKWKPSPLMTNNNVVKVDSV
Ki [1],EC50 [2],Ki [3],Ratio Ki (Homo sapiens),EC50 [4],SMILES
1.01 nM,134 nM,13.6 nM,13,,O=C(NCCc1cccc2ccc(OCCCCOc3ccc4cccc(CCNC(=O)C5CC5)c4c3)cc12)C1CC1
9.1 nM,,45.8 nM,5,3.14 nM,CC(=O)NCCc1cccc2ccc(OCCCCOc3ccc4cccc(CC(=O)O)c4c3)cc12
0.92 nM,40.2 nM,10.9 nM,12,16.1 nM,C=CCC(=O)NCCc1cccc2ccc(OCCCCOc3ccc4cccc(CCNC(=O)CC=C)c4c3)cc12
0.64 nM,,11.8 nM,18,11.2 nM,CC(=O)NCCc1cccc2ccc(OCCCCOc3ccc4cccc(CCNC(=O)c5ccco5)c4c3)cc12
,405 nM,,120,73 nM,CC(=O)NCCc1cccc2ccc(OCCCCOc3ccc4cccc(CCNC(C)=O)c4c3)cc12
1.51 nM,161 nM,59.1 nM,39,22 nM,CC(=O)NCCc1cccc2ccc(OCCCCOc3ccc4cc(C(C)C(=O)O)ccc4c3)cc12 (centres undefined)
0.55 nM,,51.3 nM,93,26.1 nM,CC(=O)NCCc1cccc2ccc(OCCCCOc3ccc(-c4ccc(C(=O)O)cc4)cc3)cc12
4.04 nM,,84.3 nM,21,2.38 nM,CC(=O)NCCc1cccc2ccc(OCCCCOc3ccc4[nH]cc(CCNC(C)=O)c4c3)cc12

# The remaining lines, values behind:
SMILES,Ki [1],EC50 [2],Ki [3],Ratio Ki (Homo sapiens),EC50 [4]
COC(=O)c1ccc(-c2ccc(OCCCCOc3ccc4cccc(CCNC(C)=O)c4c3)cc2)cc1,2.37 nM,,19.1 nM,8,46.2 nM
CC(=O)NCCc1cccc2ccc(OCCCCOc3ccc4occ(CCNC(C)=O)c4c3)cc12,1.38 nM,,13.9 nM,10,2.49 nM
C=CCC(=O)NCCc1cccc2ccc(OCCCCOc3ccc4cccc(CCNC(C)=O)c4c3)cc12,0.79 nM,,8.45 nM,11,12 nM
CC(=O)NCCc1cccc2ccc(OCCCCOc3ccc4scc(CCNC(C)=O)c4c3)cc12,3.47 nM,20.6 nM,16.9 nM,5,1.94 nM
COC(=O)C(C)c1ccc2cc(OCCCCOc3ccc4cccc(CCNC(C)=O)c4c3)ccc2c1 (centres undefined),0.37 nM,88 nM,4.22 nM,11,21.7 nM
CC(=O)NCCc1cccc2ccc(OCCCCOc3ccc(-c4ccc(CO)cc4)cc3)cc12,0.09 nM,26 nM,6.53 nM,72,2.37 nM
CC(=O)NCCc1cccc2ccc(OCCCCOc3ccc4cccc(CCNC(=O)C5CC5)c4c3)cc12,1.07 nM,,11.1 nM,10,9.1 nM
CC(=O)NCCc1cccc2ccc(-c3ccc4cccc(CCNC(C)=O)c4c3)cc12,,,,70,
CC(=O)NCCc1cccc2ccc(OCCCCOc3ccc4c(c3)C(CCNC(C)=O)CCC4)cc12 (centres undefined),0.26 nM,,6.79 nM,26,7.75 nM
COC(=O)Cc1cccc2ccc(OCCCCOc3ccc4cccc(CCNC(C)=O)c4c3)cc12,0.07 nM,,1.84 nM,26,2.89 nM
O=C(NCCCc1ccc2nc(CCCCc3ccccc3)oc2c1)C1CC1,,,,35,
